Results from ChEMBL document CHEMBL3865809, “2-Indolylmethylenebenzofuranones as first effective inhibitors of ABCC2” (Eur J Med Chem, 2016).
pIC50: −log10 of the molar value.

Experiments:
[1] = biological target: T1, ATP-binding cassette sub-family C member 2 (Homo sapiens, UniProt Q92887); assay: Inhibition of ABCC2 (unknown origin) expressed in MDCK2 cells assessed as inhibition of calcein-AM efflux measured after 30 mins in presence of ABCB1 inhibitor GF120918 and ABCC1 inhibitor MK-571 by flow cytometry; type: cell-based, MDCK-II
[2] = biological target: T1, ATP-binding cassette sub-family C member 2; assay: Inhibition of ABCC2 (unknown origin) expressed in human Flp-InTM-293 cells assessed as inhibition of calcein-AM efflux at 5 uM measured after 30 mins in presence of ABCB1 inhibitor GF120918 and ABCC1 inhibitor MK-571 by flow cytometry; type: cell-based; conditions: 0.5 h
Summary of the method: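 A confirmatory calcein-AM efflux assay was run the same way in Flp-In-293 cells stably transfected with ABCC2 (pcDNA5-FRT-ABCC2 plus pOG44, by electroporation) and in parental Flp-In-293 cells. Fluorescence was read by flow cytometry, with % inhibition computed against the parental line.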

[3] = biological target: T1, ATP-binding cassette sub-family C member 2; assay: Inhibition of ABCC2 (unknown origin) expressed in MDCK2 cells assessed as inhibition of calcein-AM efflux at 5 uM measured after 30 mins in presence of ABCB1 inhibitor GF120918 and ABCC1 inhibitor MK-571 by flow cytometry; type: cell-based; conditions: mdck-ii, 0.5 h
Summary of the method: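 Parental and ABCC2-transfected MDCKII cells were seeded at 3 × 10³ cells/well and grown 48 h at 37 °C in 5% CO2. They were then loaded with 25 nM calcein-AM in the presence of GF120918 and […] MK-571. Intracellular fluorescence was read by flow cytometry in the 525/50 nm channel, collecting ≥5000 events.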

[4] = Cytotoxicity against MDCK2 cells expressing ABCC2 measured after 72 hrs by MTT assay; type: toxicity, cell-based, Canis lupus familiaris, MDCK-II; conditions: dog
Summary of the method: (§1)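 MTT assay in parental and ABCC2-transfected MDCKII cells. Cells were seeded so that they stayed below confluence over 72 h at 37 °C, then exposed to compound from […] for 72 h. MTT at 5 mg/mL was added for 3 h. Formazan was dissolved in DMSO/isopropanol 1:1, and A570 was read and corrected at 690 nm. Mean ± SD of at least three independent experiments; DMSO-only controls run in parallel.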

[5] = Cytotoxicity against wild-type MDCK2 cells measured after 72 hrs by MTT assay; type: toxicity, cell-based, Canis lupus familiaris, MDCK-II; conditions: dog; summary of the method: as §1

T1 sequence (Q92887 whole entry): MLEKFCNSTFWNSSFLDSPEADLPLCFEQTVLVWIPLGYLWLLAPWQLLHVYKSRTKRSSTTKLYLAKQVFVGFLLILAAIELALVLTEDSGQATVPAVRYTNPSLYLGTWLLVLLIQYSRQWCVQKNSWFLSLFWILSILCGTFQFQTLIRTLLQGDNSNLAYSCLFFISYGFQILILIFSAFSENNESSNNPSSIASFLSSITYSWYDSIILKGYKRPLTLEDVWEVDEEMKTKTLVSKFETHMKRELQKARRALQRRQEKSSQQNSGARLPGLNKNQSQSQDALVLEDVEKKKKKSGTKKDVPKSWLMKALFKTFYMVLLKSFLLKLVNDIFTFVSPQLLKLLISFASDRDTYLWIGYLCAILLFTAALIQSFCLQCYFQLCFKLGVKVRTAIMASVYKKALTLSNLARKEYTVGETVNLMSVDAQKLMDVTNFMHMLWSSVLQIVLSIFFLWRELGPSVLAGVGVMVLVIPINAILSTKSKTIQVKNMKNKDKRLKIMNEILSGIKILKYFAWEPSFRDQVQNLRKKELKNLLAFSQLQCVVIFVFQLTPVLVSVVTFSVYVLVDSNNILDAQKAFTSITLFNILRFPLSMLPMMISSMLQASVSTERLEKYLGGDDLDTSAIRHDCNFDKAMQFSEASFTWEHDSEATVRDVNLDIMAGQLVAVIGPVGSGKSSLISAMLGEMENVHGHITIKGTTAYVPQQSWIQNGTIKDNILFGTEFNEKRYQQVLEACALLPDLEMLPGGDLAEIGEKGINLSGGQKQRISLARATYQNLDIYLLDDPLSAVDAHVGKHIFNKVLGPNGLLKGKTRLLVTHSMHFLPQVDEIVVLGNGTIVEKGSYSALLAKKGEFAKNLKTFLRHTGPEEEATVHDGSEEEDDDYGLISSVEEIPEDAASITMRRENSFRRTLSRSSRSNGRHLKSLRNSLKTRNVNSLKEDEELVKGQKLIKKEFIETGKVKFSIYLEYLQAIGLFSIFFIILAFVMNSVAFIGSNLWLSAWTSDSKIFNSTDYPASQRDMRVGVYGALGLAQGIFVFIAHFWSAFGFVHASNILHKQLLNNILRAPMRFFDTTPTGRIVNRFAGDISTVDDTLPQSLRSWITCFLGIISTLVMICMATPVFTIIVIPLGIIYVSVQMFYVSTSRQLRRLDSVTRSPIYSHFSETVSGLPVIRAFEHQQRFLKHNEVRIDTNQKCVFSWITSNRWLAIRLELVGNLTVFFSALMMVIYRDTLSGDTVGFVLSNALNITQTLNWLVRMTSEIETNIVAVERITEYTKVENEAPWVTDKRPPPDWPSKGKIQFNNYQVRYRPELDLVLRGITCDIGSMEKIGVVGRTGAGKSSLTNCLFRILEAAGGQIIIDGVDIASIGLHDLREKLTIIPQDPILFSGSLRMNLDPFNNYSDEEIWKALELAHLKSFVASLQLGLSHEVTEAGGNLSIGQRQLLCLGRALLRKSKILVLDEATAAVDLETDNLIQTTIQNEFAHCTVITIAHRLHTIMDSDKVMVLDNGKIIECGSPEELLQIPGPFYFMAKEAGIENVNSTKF

| SMILES | pIC50 [1] | inhibition (INH) [2] | inhibition (INH) [3] | IC50 at 72 h [4] [µM] | IC50 at 72 h [5] [µM] |
| --- | --- | --- | --- | --- | --- |
| CCCCn1cc(/C=C2\Oc3cc(O)cc(O)c3C2=O)c2cc(OC)ccc21 | 4.86 | Active | Active |  |  |
| CCCCn1c(/C=C2\Oc3cc(O)cc(O)c3C2=O)cc2ccccc21 | 5.05 | Active | Active |  |  |
| Cn1c(/C=C2\Oc3cc(O)cc(O)c3C2=O)cc2ccccc21 | 4.95 | Active | Active |  |  |
| CC(C)=CCn1cc(/C=C2\Oc3cc(O)cc(O)c3C2=O)c2ccccc21 | 4.97 | Active | Active |  |  |
| O=C1/C(=C/c2cn(CC3CCCCC3)c3ccccc23)Oc2cc(O)cc(O)c21 | 4.98 | Active | Active |  |  |
| O=C1/C(=C/c2cn(Cc3ccccc3)c3ccccc23)Oc2cc(O)cc(O)c21 | 4.91 | Active | Active |  |  |
| COc1cccc(Cn2cc(/C=C3\Oc4cc(O)cc(O)c4C3=O)c3ccccc32)c1 | 4.76 | Active | Active |  |  |
| O=C1/C(=C/c2cn(Cc3cccc(Br)c3)c3ccccc23)Oc2cc(O)cc(O)c21 | 4.84 | Active | Active |  |  |
| CCCCn1c(C)c(/C=C2\Oc3cc(O)cc(O)c3C2=O)c2ccccc21 | 4.94 | Active | Active |  |  |
| CCCCn1cc(/C=C2\Oc3cc(O)cc(O)c3C2=O)c2cccc(C)c21 | 5.35 | Active | Active | > 50 | > 50 |
| CCCCn1cc(/C=C2\Oc3cc(O)cc(O)c3C2=O)c2cccc(OC)c21 | 5.20 | Active | Active |  |  |
| CCCCn1cc(/C=C2\Oc3cc(O)cc(O)c3C2=O)c2cc(C)ccc21 | 5.32 | Active | Active | > 50 | > 50 |
| CCn1cc(/C=C2\Oc3cc(O)cc(O)c3C2=O)c2cc(Br)ccc21 | 4.75 | Active | Active |  |  |
| Cn1cc(/C=C2\Oc3cc(O)cc(O)c3C2=O)c2cc(Br)ccc21 | 5.35 | Active | Active | > 50 | > 50 |
| O=C1/C(=C/c2cn(CC3CCCCC3)c3ccc(Br)cc23)Oc2cc(O)cc(O)c21 | 4.80 | Active | Active |  |  |
| CCCCn1c(/C=C2\Oc3cc(O)cc(O)c3C2=O)c(C)c2ccccc21 | 5.09 | Active | Active |  |  |
| CCCCn1cc(/C=C2\Oc3cc(O)cc(O)c3C2=O)c2cc(Br)ccc21 | 4.81 | Active | Active |  |  |
| COc1ccc2c(c1)c(/C=C1\Oc3cc(O)cc(O)c3C1=O)cn2Cc1cccc(Br)c1 | 5.14 | Active | Active |  |  |
| COc1ccc2c(c1)c(/C=C1\Oc3cc(O)cc(O)c3C1=O)cn2CC1CCCCC1 | 5.39 | Active | Active | > 50 | > 50 |
